High-throughput results as filed in PubChem.
Hits are enriched below; roughly 2.3% of the tested compounds scored in any of these assays.
TAAR1 agonist = human TAAR1 agonists, primary screen, Fluo-8 calcium fluorescence, CHO RD-HGA16 cells. Trace amine-associated receptor 1 (Homo sapiens), Q96RJ0. vehicle wells 0%, saturating PEA agonist 100%. activation, % at 3 µM. 0.99% of 360,000 active;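 active = activation above the mean activation of all test compounds in the run plus 3 SD, cut at about 38% in these data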
Target sequence (Q96RJ0 whole entry, looked up): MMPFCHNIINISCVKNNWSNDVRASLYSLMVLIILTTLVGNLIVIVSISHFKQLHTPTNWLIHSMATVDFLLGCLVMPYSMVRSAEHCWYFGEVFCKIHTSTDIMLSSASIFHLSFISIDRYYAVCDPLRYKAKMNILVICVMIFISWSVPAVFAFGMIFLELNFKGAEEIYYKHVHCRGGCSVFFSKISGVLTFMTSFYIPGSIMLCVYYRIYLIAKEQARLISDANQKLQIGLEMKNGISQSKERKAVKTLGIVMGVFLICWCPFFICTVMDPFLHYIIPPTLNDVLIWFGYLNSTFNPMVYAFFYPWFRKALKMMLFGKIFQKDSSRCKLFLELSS
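Assay system – CHO-derived RD-HGA16 cells with stable Gα16 and human TAAR1 · Compound dosing – one-point dosing at 3 µM (nominal) · Incubation – 17-24 h seeding, 75 min 37 °C dye, 30 min RT · Measured by – kinetic Fluo-8 calcium fluorescence · Control set – DMSO vehicle as 0%, PEA at EC100 as 100% · Repeats – single well for each compound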
OXTR potentiate = human OXTR potentiators, primary screen, fluorescence, CHO-OTR cells, Fluo-8 calcium. Oxytocin receptor (Homo sapiens), P30559. Fluo-8 calcium fluorescence, potentiator mode; 0% = oxytocin EC15, 100% = EC100. activation, % at 3 µM. 0.061% of 320,000 active;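 active = activation above that plate's cutoff, the mean activation of tested compounds plus 3 SD, cut at about 6.6% in these data, passing the limit was not always enough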;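 note: 100% uses oxytocin at 75 nM as the full agonist control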
Target sequence (P30559 whole entry, looked up): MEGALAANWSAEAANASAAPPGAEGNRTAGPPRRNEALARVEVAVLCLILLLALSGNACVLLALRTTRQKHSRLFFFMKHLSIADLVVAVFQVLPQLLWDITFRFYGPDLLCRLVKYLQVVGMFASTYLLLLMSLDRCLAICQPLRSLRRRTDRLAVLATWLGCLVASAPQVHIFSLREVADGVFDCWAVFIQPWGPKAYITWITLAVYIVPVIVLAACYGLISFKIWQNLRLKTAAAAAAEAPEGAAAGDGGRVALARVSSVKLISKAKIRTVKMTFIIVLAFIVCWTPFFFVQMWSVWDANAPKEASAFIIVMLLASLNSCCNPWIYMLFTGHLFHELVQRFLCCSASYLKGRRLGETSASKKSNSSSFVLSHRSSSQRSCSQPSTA
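Measured by – Fluo-8 calcium dye fluorescence · Test system – human OTR in CHO cells · Dosing – one concentration, 3.0 µM compound · Controls – EC15 oxytocin alone as 0%, 75 nM oxytocin as 100% · Evaluation – normalized max/min fluorescence ratio, % activation · Timing – 6 min pre-incubation, 100 s read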
V1aR counter = agonists of human V1a receptor, primary screen, counter-screen for OXTR agonist project, fluorescence, CHO-V1R cells; Vasopressin V1a receptor (Homo sapiens), P37288; Fluo-8 calcium fluorescence, agonist mode; 0% DMSO, 100% 3 nM vasopressin; activation, % at 3 µM; 0.25% of 320,000 active;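 active = activation above the mean activation of all tested compounds plus 3 SD, per screening run, cut at about 20% in these data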;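 note: signal is peak over basal fluorescence ratio across a 100 second FLIPR read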
TAAR1 antagonist = human TAAR1 antagonists, primary screen, Fluo-8 calcium fluorescence, CHO RD-HGA16 cells; 1.5% of 360,000 active; inhibition, % at 3 µM; antagonist; AID 624466, 2012;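 active = inhibition above a per-plate cutoff, the mean inhibition of test compounds on that plate plus 3 SD, cut at about 49% in these data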;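 note: 0% = DMSO plus EC80 beta-PEA response and 100% = DMSO alone without agonist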
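Test system: hTAAR1-expressing CHO RD-HGA16 cells, Gα16-coupled; Probe or stimulus: EC80 β-phenethylamine stimulus; Compound dosing: single nominal final test compound concentration of 3 µM; Timing: 140 s kinetic read after compound, 140 s after agonist; Signal: Fluo-8 calcium-sensitive fluorescence; Measure: % inhibition of agonist calcium response; Controls: DMSO and EC80 PEA controls.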
OXTR ag = human OXTR agonists, primary screen, fluorescence, CHO-OTR cells, Fluo-8 calcium; Oxytocin receptor (Homo sapiens), P30559; Fluo-8 calcium fluorescence; normalized: DMSO 0%, oxytocin 100%; activation, % at 3 µM; 0.32% of 320,000 active; AID 2435, 2010;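 active = activation above the mean of all tested compounds plus 3 SD, cutoff set per screening run, cut at about 20% in these data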;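 note: peak over basal fluorescence ratio from a 100 s FLIPR kinetic read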
nonsel antag count = nonselective antagonists in TAAR1 counter-screen cells, counter-screen for hTAAR1 antagonist project, cell-based, fluorescence, calcium. shares compounds with TAAR1 antagonist. counterscreen cell line, antagonist mode. inhibition, % at 3 µM. 77% of 2,400 active; in the data active = inhibition above about 22%;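 note: CHO-Ga16 host cells stimulated with ATP at an EC80 level; 0% = agonist EC80 plus vehicle and 100% = vehicle without agonist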
TAAR1 ant conf = human TAAR1 antagonists, retest of hits, confirmation, cell-based, fluorescence. shares compounds with TAAR1 antagonist. TAAR1-expressing cells, fluorescence antagonist read-out. inhibition, % at 3 µM. 40% of 2,400 active; in the data active = inhibition above about 49%;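 note: CHO-Ga16 host cells challenged with agonist PEA near its EC80; 0% = agonist at EC80 plus vehicle and 100% = vehicle with no agonist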
Ga16 ag counter = calcium activation in Ga16-expressing cells, counter-screen for TAAR1 antagonist project, cell-based, fluorescence; shares compounds with TAAR1 antagonist; agonist counterscreen; activation, % at 3 µM; 18% of 2,400 active; AID 651953, 2012; in the data active = activation above about 12%;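 note: 0% = vehicle wells and 100% = saturating stimulus response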
TAAR1 ag count = TAAR1 activation by candidate antagonists – cell-based, fluorescence, counter-screen for TAAR1 antagonist project. 2% of 2,400 active. AID 651955, 2012. hTAAR1 cell line, agonist mode. shares compounds with TAAR1 antagonist. activation, % at 3 µM; in the data active = activation above about 37%;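 note: CHO cells stably expressing TAAR1 with calcium dye readout; 0% = DMSO vehicle and 100% = full agonist response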
* marks the source's active call; other numbers are inactive results.

Screening CCOc1ccc(N/C(=N/c2nc(C)cc(C)n2)NC(=O)CC)cc1 returned TAAR1 agonist 5, OXTR potentiate -1, V1aR counter 0, TAAR1 antagonist -35 and OXTR ag -1.
CC(=O)c1c(COC(=O)c2cccc(C)c2)nc2ccccc2[n+]1[O-] was read as TAAR1 agonist 8, OXTR potentiate -14, V1aR counter 4, TAAR1 antagonist 50*, OXTR ag 0, nonsel antag count 28*, TAAR1 ant conf 38, Ga16 ag counter 8 and TAAR1 ag count 7.
CCOC(=O)C1(Cc2ccccc2C)CCCN(C(=O)c2ccc3nccnc3c2)C1 (stereo not drawn) was read as TAAR1 agonist 15, OXTR potentiate -11, V1aR counter 2, TAAR1 antagonist 67*, OXTR ag 2, nonsel antag count 24*, TAAR1 ant conf 49*, Ga16 ag counter 8 and TAAR1 ag count 13.
Screening O=C(OCCOc1ccc(Cl)cc1)c1cc(S(=O)(=O)N2CCCCC2)ccc1N1CCOCC1 returned TAAR1 agonist 0 and TAAR1 antagonist 32.
Screening CC(C)(C)OC(=O)N[C@H](C(=O)OC(C)(C)C)c1ccc2c(c1)OCO2 returned TAAR1 agonist 1, OXTR potentiate 0, V1aR counter -1, TAAR1 antagonist -1 and OXTR ag -2.
Screening COc1ccc(C#Cc2ccc(C3=CC(=O)CC(C)(C)C3=O)cc2)cc1 returned TAAR1 agonist 5, TAAR1 antagonist 81*, nonsel antag count 28*, TAAR1 ant conf 43, Ga16 ag counter 4 and TAAR1 ag count 3.
O=C(Nc1ccccc1N1CCN(C(=O)c2ccccc2)CC1)c1ccc(Cl)cc1 was read as TAAR1 agonist 5, OXTR potentiate 0, V1aR counter 0, TAAR1 antagonist 55*, OXTR ag -2, nonsel antag count 24*, TAAR1 ant conf 46, Ga16 ag counter 5 and TAAR1 ag count 1.
O=[N+]([O-])c1ccc2nc(-c3cccnc3)[nH]c2c1 was read as TAAR1 agonist 7, OXTR potentiate -11, V1aR counter 2, TAAR1 antagonist 8 and OXTR ag 1.
`O=C1NC[C@@H](c2ccccc2)OC(=O)[C@H](Cc2ccc(F)cc2)C/C=C\C[C@H]1CC(=O)N(CCO)Cc1ccccc1` gave TAAR1 agonist 28, OXTR potentiate 3, V1aR counter 1, TAAR1 antagonist 68*, OXTR ag -1, nonsel antag count 30*, TAAR1 ant conf 45, Ga16 ag counter 8 and TAAR1 ag count 6.
CC(C)(C)NC(=O)CSc1nc2ccc(NC(=O)CSc3nnnn3Cc3ccccc3)cc2s1 was read as TAAR1 agonist 15, OXTR potentiate -19, V1aR counter 8, TAAR1 antagonist 49*, OXTR ag 3, nonsel antag count 36*, TAAR1 ant conf 26, Ga16 ag counter 10 and TAAR1 ag count 5.
For COc1cc(-c2nc(C(=O)NCC3CCCO3)cc3c2[nH]c2ccccc23)cc(OC)c1OC (stereo not drawn) the results were TAAR1 agonist 6, OXTR potentiate -5, V1aR counter 0, TAAR1 antagonist 61*, OXTR ag 0, nonsel antag count 28*, TAAR1 ant conf 40, Ga16 ag counter 6 and TAAR1 ag count 4.
`COc1ccc(C2(c3ccc(OC)cc3)NC(=O)N(CC(=O)Nc3ccc(OC(F)F)cc3)C2=O)cc1` gave TAAR1 agonist 4, OXTR potentiate -9, V1aR counter 4, TAAR1 antagonist -13 and OXTR ag 2.
C=CCNC(=O)/C(=C\C=C\c1ccccc1)NC(=O)c1ccccc1Cl was read as TAAR1 agonist 13, OXTR potentiate -10, V1aR counter 0, TAAR1 antagonist 62*, OXTR ag 0, nonsel antag count 25*, TAAR1 ant conf 36, Ga16 ag counter 6 and TAAR1 ag count 7.
COc1cccc(CN(C)C(=O)c2cc(-c3ccc(F)cc3)nc3ccccc23)c1 was read as OXTR potentiate -4, V1aR counter 2 and OXTR ag -1.
Screening C[C@H](CO)N1C[C@H](C)[C@@H](CN(C)C(=O)NC2CCCCC2)Oc2c(NC(=O)c3ccncc3)cccc2C1=O returned TAAR1 agonist 3, OXTR potentiate 0, V1aR counter 1, TAAR1 antagonist 13 and OXTR ag 1.
CCc1ccc(CN2CCC(Oc3cc(C(=O)NC4CC4)ccc3OC)CC2)cc1 was read as TAAR1 agonist 3 and TAAR1 antagonist -3.
`CS(=O)(=O)N1CCN(C(=O)c2cc(-c3ccccc3)nc3ccccc23)CC1` gave TAAR1 agonist 11, OXTR potentiate -6, V1aR counter 2, TAAR1 antagonist 12 and OXTR ag 3.
`Cc1ccccc1-n1nnnc1SCc1csc(-c2ccccc2)n1` gave TAAR1 agonist 16, OXTR potentiate -21, V1aR counter 2, TAAR1 antagonist 70*, OXTR ag 0, nonsel antag count 28*, TAAR1 ant conf 43, Ga16 ag counter 7 and TAAR1 ag count 7.
`CC(C)(C)c1ccc(S(=O)(=O)N2CCN(C(=O)C(=O)c3cccc(C(F)(F)F)c3)CC2)cc1` gave TAAR1 agonist -1 and TAAR1 antagonist 7.
Screening O=C(NC(c1ccc(-c2ccccc2)cc1)c1cnccn1)C1CCN(CCOc2ccc(F)cc2)CC1 (stereo not drawn) returned TAAR1 agonist 34, TAAR1 antagonist 71*, nonsel antag count 39*, TAAR1 ant conf 53*, Ga16 ag counter 16* and TAAR1 ag count 25.
COc1cc(NC(=O)[C@@H]2CCCN(S(=O)(=O)c3cccc4cccnc34)C2)cc(OC)c1OC was read as TAAR1 agonist 20, OXTR potentiate -1, V1aR counter -1, TAAR1 antagonist 51*, OXTR ag -3, nonsel antag count 29*, TAAR1 ant conf 40, Ga16 ag counter 8 and TAAR1 ag count 5.
